Experimental findings from ChEMBL document CHEMBL1125110, “Synthesis and pharmacological studies of N-[4-[2-hydroxy-3-[[2-[4-(1H-imidazol-1-yl)phenoxy]ethyl]amino]propoxy]phenyl]methanesulfonamide, a novel antiarrhythmic agent with class II and class III activities” (J Med Chem, 1990) are described below.

For orientation: IC50 means the point on the concentration scale where inhibition reaches its midpoint. Lower therefore signals higher potency. For orientation: half-life means the time in which the quantity being followed falls by half. As a reminder, the inhibition is the relative decrease from the control value, in per cent. A higher inhibition goes with strong suppression. By bioavailability is commonly meant dose-corrected exposure relative to a reference, in per cent. The term LD50 denotes the dose at which mortality reaches 50%. Low values mean a more toxic substance, high ones a less toxic substance.

Data set [1] relates to Canis familiaris. The data set is described as follows: In vivo coronary flow in anesthetized dog at 30 mg/kg. Type of data set: functional, Canis lupus familiaris. The method in brief:
(§1)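 Pentobarbital-anesthetized mongrel dogs, 30 min stabilization. Cumulative iv doses of 3, 10 and 30 mg/kg, each over 5 min, monitored every 5 min for 15 min. Percent change ± SEM from control at 15 min after the 30 mg/kg dose; n = 4.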

For data set [2], the system named is Canis familiaris. The data set is described as follows: In vivo efficacy against halothane/epinephrine induced arrhythmias in 6 anesthetized dogs at 3 mg/kg. The format is functional, Canis lupus familiaris. The gist of the method:
(§2)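 Mongrel dogs under thiopental, ventilated with 1.5 vol% halothane in O2. After 15–30 min stabilization, drug given iv over 10 min. After 20 min equilibration, epinephrine infused at 1.5 µg/kg/min for 15 min. Effective if SVT/VF could not be induced.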

Data set [3] concerns Canis familiaris. The data set is described as follows: In vivo isoproterenol response in conscious dogs at 1.0 mg/kg. The format is functional, Canis lupus familiaris. The method in brief:
(§3)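 Conscious mongrel dogs (n = 4) with lead II ECG. Isoproterenol given iv (0.04, 0.08, 0.16 µg/kg) before and after cumulative compound doses of 0.3–10.0 mg/kg. Percent change from the control heart-rate response to 0.08 µg/kg isoproterenol, ± SEM.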

Data set [4] deals with Canis familiaris. The data set is described as follows: In vivo PES efficacy in conscious dogs (iv). Type of data set: functional. As to conditions: Canis lupus familiaris, read-out: MED. The gist of the method: (§4)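 Mongrel dogs with surgically produced occlusion/reperfusion infarction, studied conscious 3–8 days later. Two control arrhythmias induced by programmed electrical stimulation before iv drug; SVT ended by burst pacing, VF by DC countershock. Counted effective if noninducible after drug.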

For data set [5], the system named is Canis familiaris. Kind of data set: In vivo mean arterial pressure in anesthetized dog at 30 mg/kg. Type of data set: functional, Canis lupus familiaris, Artery. The gist of the method: as §1
Data set [6] deals with Canis familiaris. Kind of data set: In vivo cardiac output in anesthetized dog at 30 mg/kg. Type of data set: functional, Canis lupus familiaris. The gist of the method: as §1
Data set [7] is filed under the species Canis familiaris. The data set is described as follows: In vitro electrophysiological activity in isolated canine cardiac Purkinje fibers using standard microelectrode technique. Type of data set: functional, Canis lupus familiaris, Purkinje fiber. The method in brief:
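Canine cardiac Purkinje fibers studied with standard intracellular microelectrodes. C20APD95 is the concentration raising action potential duration at 95% repolarization by 20% over control. Reported as the log mean of n experiments with the range.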

Data set [8] concerns Canis familiaris. Kind of data set: In vivo isoproterenol response in conscious dogs at 3.0 mg/kg. The format is functional, Canis lupus familiaris. The method in brief:
as §3

For data set [9], the system named is Canis familiaris. Kind of data set: In vivo isoproterenol response in conscious dogs at 0.3 mg/kg. Type of data set: functional, Canis lupus familiaris. The method in brief: as §3
The test system of data set [10] is Canis familiaris. The data set is described as follows: In vivo PES efficacy in 9 conscious dogs (PES programmed electrical stimulation protocol). The format is functional, Canis lupus familiaris. The method in brief: as §4
The test system of data set [11] is Canis familiaris. Kind of data set: In vivo total peripheral resistance in anesthetized dog at 30 mg/kg. Type of data set: functional, Canis lupus familiaris. The method in brief: as §1
Data set [12] has as its system Canis familiaris. The data set is described as follows: In vivo left ventricular contractility change in anesthetized dog at 30 mg/kg. The format is functional, Canis lupus familiaris, Heart left ventricle. The gist of the method: as §1
The test system of data set [13] is Canis familiaris. Kind of data set: In vivo efficacy against halothane/epinephrine induced arrhythmias in 4 anesthetized dogs at 1 mg/kg. Type of data set: functional, Canis lupus familiaris. The gist of the method:
as §2

Data set [14] relates to Canis familiaris. The data set is described as follows: In vivo heart rate in anesthetized dog at 30 mg/kg. Type of data set: functional, Canis lupus familiaris. The method in brief: as §1
Data set [15] concerns the target Beta-2 adrenergic receptor (Canis lupus familiaris, UniProt P54833). The data set is described as follows: In vitro Beta-2 adrenergic receptor affinity in partially purified membrane fractions from canine lung tissue using […]dihydroalprenolol (4.5 nM). Type of data set: cell membranes.
The species entered for data set [16] is Mustela putorius furo. The data set is described as follows: In vitro contractile function in isolated ferret papillary muscle at 10 uM. The format is functional, Muscle tissue. The method in brief: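 Isolated ferret papillary muscle exposed to drug at 10 μM. Read-out is percent change in contractile force from the control value. Reported as the average of n experiments with the range.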

Data set [17] concerns Canis familiaris. Kind of data set: In vivo isoproterenol response in conscious dogs at 10.0 mg/kg. Type of data set: functional, Canis lupus familiaris. The method in brief:
as §3

Data set [18] can be described thus: Compound was evaluated for half life. The format is ADME.
The subject of data set [19] is Canis familiaris. The data set is described as follows: In vivo efficacy against halothane/epinephrine induced arrhythmias in 4 anesthetized dogs at 0.3 mg/kg. The format is functional, Canis lupus familiaris. The gist of the method:
as §2

For data set [20], the target named is Phosphodiesterase; PDE3 & PDE4 (Homo sapiens) (UniProt P27815+Q14432+Q08499+Q07343+Q13370+Q08493). The data set is described as follows: Inhibition of canine cardiac particulate cAMP phosphodiesterase. The format is protein assay. The note with it: Canis lupus familiaris; target entry is the homologue from another species; concentration not given here. The method in brief:
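Particulate cAMP phosphodiesterase fraction from dog heart; inhibition measured at 100 μM.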

The subject of data set [21] is Canis familiaris. The data set is described as follows: In vivo PES efficacy in 8 conscious dogs (PES programmed electrical stimulation protocol). The format is functional, Canis lupus familiaris. The gist of the method: as §4
Data set [22] has as its system Canis familiaris. The data set is described as follows: In vivo efficacy against halothane/epinephrine induced arrhythmias in 4 anesthetized dogs at 3 mg/kg. The format is functional, Canis lupus familiaris. The method in brief: as §2
Data set [23] is filed under the species Mustela putorius furo. The data set is described as follows: In vitro contractile function in isolated ferret papillary muscle at 10 uM. Type of data set: functional, Muscle tissue. The gist of the method:
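Isolated ferret papillary muscle; drug at 10 μM. Read-out is percent change in force of contraction from the control value. Value is the average of n experiments, with the range given.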

Data set [24] in a line: Bioavailability after oral administration of 3 mg/kg to dogs. As to conditions: dog, in vivo. Type of data set: ADME, organism-based, Canis lupus familiaris.
Data set [25] deals with Canis familiaris. Kind of data set: In vivo efficacy against halothane/epinephrine induced arrhythmias in 8 anesthetized dogs at 1 mg/kg. Type of data set: functional, Canis lupus familiaris. The method in brief:
as §2

Data set [26] in a line: Compound was evaluated for lethal dose in rats after intravenous administration; Range is 200-300 mg/kg. The format is toxicity, organism-based. The note with it: rat, in vivo.
Data set [27] has as its system Canis familiaris. Kind of data set: In vivo efficacy against halothane/epinephrine induced arrhythmias in 2 anesthetized dogs at 0.3 mg/kg. Type of data set: functional, Canis lupus familiaris. The gist of the method:
as §2

Chain of Beta-2 adrenergic receptor (P54833 whole entry): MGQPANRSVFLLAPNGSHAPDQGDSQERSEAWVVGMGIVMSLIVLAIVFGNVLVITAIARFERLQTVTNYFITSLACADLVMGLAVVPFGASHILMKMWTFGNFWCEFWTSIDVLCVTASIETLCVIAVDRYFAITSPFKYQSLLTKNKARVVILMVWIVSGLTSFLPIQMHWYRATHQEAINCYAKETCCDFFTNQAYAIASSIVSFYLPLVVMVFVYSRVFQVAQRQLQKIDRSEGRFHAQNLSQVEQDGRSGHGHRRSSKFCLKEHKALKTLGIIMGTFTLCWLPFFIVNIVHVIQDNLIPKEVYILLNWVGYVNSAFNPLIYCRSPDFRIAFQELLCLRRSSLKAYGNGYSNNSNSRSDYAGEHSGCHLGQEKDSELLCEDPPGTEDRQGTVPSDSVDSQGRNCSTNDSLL

Consider `CC(C)NCC(O)c1ccc(NS(C)(=O)=O)cc1` (racemic) [SOTALOL], for which, in the data set with Canis familiaris [1], the Coronary flow was -51%. The No. effective in the data set on Canis familiaris [2] was 6; in the data set with Canis familiaris [10] it was 7; with Canis familiaris [13] it was 4. Further, the Response in the data set on Canis familiaris [3] is given as -42%; with Canis familiaris [8] it was -79%; in the data set with Canis familiaris [9], -72%. In addition, the minimal effective dose in the data set with Canis familiaris [4] is about 2 mg/kg. Besides, the MAP with Canis familiaris [5] is -42%. Further, the CO with Canis familiaris [6] is on record as -61%. Further, in the data set listed under Canis familiaris [7], the “C20 APD95” value came to 18 µM. Besides, the TPR in the data set with Canis familiaris [11] is 78%. The “LV dP/dt” value in the data set on Canis familiaris [12] is -52%. Moreover, in the data set on Canis familiaris [14], the HR is reported as -51%.
Take `CC(C)(COc1ccc(-n2ccnc2)cc1)NCC(O)COc1ccc(NS(C)(=O)=O)cc1.Cl.Cl` (stereo not given): the 50% inhibitory concentration (IC50) in data set [15] stood at 23 µM. Further, in the data set listed under Canis familiaris [7], the “C20 APD95” value was found to be 0.5 µM. Further, the “Delta F” value in the data set filed under Mustela putorius furo [16] is 69%.
As to `CCN(CC)CCOc1ccc(-n2ccnc2)cc1`, the “C20 APD95” value in the data set filed under Canis familiaris [7] came out at 3.4 µM.
Take `CCN(CC)CC(O)COc1ccc(NS(C)(=O)=O)cc1` (stereo not given): the “C20 APD95” value in the data set filed under Canis familiaris [7] amounted to 4.8 µM.
Turning to `Cc1nccn1-c1ccc(OCCNCC(O)COc2ccc(NS(C)(=O)=O)cc2)cc1.O=P(O)(O)O` (stereo not given), in data set [15], half-maximal inhibition (IC50) was put at 57 µM. In addition, the “C20 APD95” value in the data set filed under Canis familiaris [7] came to 7.3 µM. For the same molecule, the “Delta F” value in the data set listed under Mustela putorius furo [16] turned out to be 9%.
For `Cc1nccn1-c1ccc(OCCNCC(O)COc2ccc(N(C)S(C)(=O)=O)cc2)cc1` (stereo not given) the same measures were over 100 µM, over 30 µM and -16%.
`CS(=O)(=O)Nc1ccc(OC[C@@H](O)CNCCOc2ccc(-n3ccnc3)cc2)cc1.Cl`: in the data set with Canis familiaris [1], the Coronary flow is given as -41%. For the same molecule, the Response is reported as -64% in the data set on Canis familiaris [17], -25% in the data set on Canis familiaris [3], -45% with Canis familiaris [8] and 10% in the data set with Canis familiaris [9]. This molecule also displayed a half-maximal inhibitory concentration (IC50) in data set [15] of 100 µM. Besides, in the data set on Canis familiaris [4], the minimal effective dose is about 0.4 mg/kg. Besides, the half-life in [18] is 3 h. Also, the No. effective worked out at 2 with Canis familiaris [19], 4 in the data set with Canis familiaris [13] and 7 with Canis familiaris [21]. In the data set with Canis familiaris [5], the MAP was -30%. For the same molecule, in the data set on Canis familiaris [6], the CO is listed as -32%. For the same molecule, in the data set listed under Canis familiaris [7], the “C20 APD95” value was 0.8 µM. In data set [20], the inhibition was 19%. Also, the TPR in the data set on Canis familiaris [11] came to 6%. Moreover, the “LV dP/dt” value with Canis familiaris [12] is -28%. For the same molecule, the “Delta F” value in the data set filed under Mustela putorius furo [16] is 75%. Further, the HR in the data set on Canis familiaris [14] is -48%.
On to `CS(=O)(=O)Nc1ccc(OC[C@H](O)CNCCOc2ccc(-n3ccnc3)cc2)cc1.Cl`, for which the No. effective in the data set with Canis familiaris [22] and in the data set on Canis familiaris [13] was 1 each time. Also, the Response is 41% in the data set with Canis familiaris [17], 62% in the data set on Canis familiaris [3], -6% in the data set with Canis familiaris [8] and 40% in the data set on Canis familiaris [9]. For the same molecule, in data set [15], the half-inhibitory concentration (IC50) was over 100 µM. In addition, in the data set listed under Canis familiaris [7], the “C20 APD95” value came out at 0.8 µM. Also, in the data set listed under Mustela putorius furo [23], the “Delta F” value was determined as 27%.
In the case of `CS(=O)(=O)Nc1ccc(OCC(O)CNCCOc2ccc(-n3ccnc3)cc2)cc1.Cl` (stereo not given), the Coronary flow with Canis familiaris [1] is given as -29%. The Response is given as -78% with Canis familiaris [17], -0.75% in the data set on Canis familiaris [3], -74% in the data set with Canis familiaris [8] and 30% in the data set on Canis familiaris [9]. The bioavailability in [24] is 60%. Moreover, the results for the No. effective in the data set with Canis familiaris [25], in the data set with Canis familiaris [27] and in the data set on Canis familiaris [21] were 6, 0 and 8, respectively. This molecule also gave an IC50 in [15] of 47 µM. The minimal effective dose in the data set on Canis familiaris [4] is about 1 mg/kg. Besides, the LD50 in [26] came to 200 mg/kg. Moreover, the MAP in the data set with Canis familiaris [5] is listed as -25%. For the same molecule, in the data set on Canis familiaris [6], the CO is -28%. Moreover, the “C20 APD95” value in the data set filed under Canis familiaris [7] turned out to be 0.4 µM. In the data set with Canis familiaris [11], this molecule had a TPR of 3%. In the data set with Canis familiaris [12], the LV dp/dt is -38%. Besides, in the data set listed under Mustela putorius furo [23], the “Delta F” value was determined as 53%. In addition, the HR with Canis familiaris [14] was -49%.
`CN(c1ccc(OCC(O)CNCCOc2ccc(-n3ccnc3)cc2)cc1)S(C)(=O)=O.Cl.Cl` (stereo not given) returned an IC50 in data set [15] of over 100 µM. Besides, the “C20 APD95” value in the data set listed under Canis familiaris [7] amounted to 1.4 µM. In the data set listed under Mustela putorius furo [16], the “Delta F” value is -15%.
